Published values collected from several papers.
Each line is one published result; the experiments were not run side by side. pIC50, pKi: −log10 of the molar value.
Read-out: enzyme activity
Action: inhibitor
gag-pol protease: Gag-Pol polyprotein, protease (gag-pol, Human immunodeficiency virus type 1 group M subtype B, UniProt P04585)
gag-pol reverse transcriptase: Gag-Pol polyprotein, reverse transcriptase (gag-pol, Human immunodeficiency virus type 1 group M subtype B, UniProt P04585)

Compound	target	test	measurement	value
CC(C)CN(C[C@@H](O)[C@H](Cc1ccccc1)NC(=O)O[C@H]1CCO[C@H]2OCC[C@H]21)S(=O)(=O)c1ccc(C(=O)O)cc1	gag-pol protease	–	pKi	11.12
O=C1c2c(O)ccc(O)c2C(=O)c2c(NCCNCCO)ccc(NCCNCCO)c21	gag-pol reverse transcriptase	–	pIC50	5.20
COc1ccc(S(=O)(=O)N(CC(C)C)C[C@@H](O)[C@@H]2Cc3ccc(cc3)OCC=CCCc3c(O)cccc3C(=O)N2)cc1	gag-pol protease	–	pKi	9.70
C[C@H](Cn1cnc2c(N)ncnc21)OCP(=O)(O)O	gag-pol reverse transcriptase	–	pIC50	6.02
CC(C)C[C@H]1C(N2CC[C@H](N3C(=O)C=C(OC(C)(C)C)[C@@H]3C)C2)=CC(=O)N1[C@H]1CCN(C2=CC(=O)N[C@H]2Cc2ccccc2)C1	gag-pol protease	fluorescence	pIC50	4.26
Cc1ccc(-c2cnc3c(c2)c(C#N)cn3Cc2ccccc2)cc1	gag-pol reverse transcriptase	FRET	pIC50	< 4.00
CC[C@H](C)[C@H]1C(OC(C)(C)C)=CC(=O)N1[C@H]1CCN(C2=CC(=O)N([C@H]3CCN(C4=CC(=O)N[C@H]4CC(C)C)C3)[C@H]2C)C1	gag-pol protease	fluorescence	pIC50	3.95
CC(=O)c1cc2c(-c3ccc(N(C)C)cc3)c3c(nc2[nH]1)-c1ccccc1C3=O	gag-pol reverse transcriptase	FRET	pIC50	< 5.00
C=CCCCOc1ccc(C[C@H](NC(=O)c2cccc(O)c2CCC=C)[C@H](O)CN(CC(C)C)S(=O)(=O)c2ccc(OC)cc2)cc1	gag-pol protease	–	pKi	7.35
CCCc1c2c(nc3c1c(C#N)cn3C1CCCCC1)CCC2=O	gag-pol reverse transcriptase	FRET	pIC50	< 4.00
COc1ccc(S(=O)(=O)N(CC(C)C)C[C@@H](O)[C@@H]2Cc3ccc(cc3)OCCCC=CCCc3c(O)cccc3C(=O)N2)cc1	gag-pol protease	–	pKi	8.00
C=CCn1cc(C#N)c2cc(C#N)cnc21	gag-pol reverse transcriptase	FRET	pIC50	< 4.00
O=C(O)Cc1ccc(O)c(O)c1	Gag-Pol polyprotein, integrase (gag-pol, Human immunodeficiency virus type 1 group M subtype B, UniProt P04585)	–	pIC50	< 4.60
